Among the data in ChEMBL document CHEMBL1124925, “Anticandidal properties of N3-(4-methoxyfumaroyl)-L-2,3-diaminopropanoic acid oligopeptides” (1990) are Transport rate, Cleavage rate and MIC values, retold here.

Experiment [1] deals with Candida albicans. The experiment in a line: Tested for its rate of transport in Candida albicans ATCC 26278. The format is functional.
The subject of experiment [2] is Candida albicans. The experiment is described as follows: Tested for its intracellular cleavage rate in Candida albicans ATCC 26278. The format is functional. The essentials:
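Cell-free extract came from cells grown overnight on Sabouraud medium at 30 °C with vigorous shaking. Cells were washed and extracted in 0.05 M phosphate buffer, pH 6.5; protein was measured by Lowry (Layne modification). Peptides at 200 μM in 0.005 M phosphate buffer were incubated with extract at 30 °C for 30 min. Samples were taken every 10 min and released amino acid was measured by Cd-ninhydrin.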

Experiment [3] concerns Candida epidermidis. The experiment is described as follows: In vitro antifungal activity against Candida epidermidis OBS 6023.
Experiment [4] deals with Saccharomyces cerevisiae. The experiment is described as follows: In vitro antifungal activity against Saccharomyces cerevisiae ATCC 9763. Format: functional.
The test system of experiment [5] is Candida albicans. The experiment in a line: In vitro antifungal activity against 16 clinical strains of Candida albicans. The format is functional. The essentials: (§1)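 MIC by serial dilution in liquid YNB medium containing sodium glutamate, inoculated at 10^4 cells/mL; growth read turbidimetrically at 660 nm after 24 h at 30 °C. Strains were 16 fresh clinical isolates collected at the Medical Academy of Gdansk plus standard strain ATCC 26278.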

Experiment [6] deals with Candida albicans. The experiment is described as follows: In vitro antifungal activity against Candida albicans ATCC 26278. The format is functional. The essentials: as §1
For experiment [7], the system named is Saccharomyces cerevisiae. The experiment in a line: In vitro for antifungal activity against Saccharomyces cerevisiae ATCC 9763. The format is functional.
The subject of experiment [8] is Candida epidermidis. The experiment is described as follows: In vitro antifungal activity against Candida epidermidis OBS 6023. The source holds these as a separate data set.
Experiment [9] deals with Saccharomyces cerevisiae. The experiment is described as follows: Tested in vitro for antifungal activity against Saccharomyces cerevisiae ATCC 9763. The format is functional.

SMILES strings stand for the structures. Values after ≈ are worked out from the molar mass of the structure shown. Non-standard residues stand in square brackets, D forms with d. Residues, ends and D or L forms follow the SMILES beside them. *: point of attachment. Fumaryl(OMe) = COC(=O)/C=C/C(=O)*; Dap = NC[C@H](N)C(=O)O

`COC(=O)/C=C/C(=O)NC[C@H](NC(=O)[C@@H](CCSC)NC(=O)[C@@H](CCSC)NC(=O)[C@@H](N)CNC(=O)/C=C/C(=O)OC)C(=O)O` displayed a Transport rate in the experiment with Candida albicans [1] of 1.2 nM/min/mg.
As usually defined, the MIC is the smallest concentration in the dilution series that meets the test's criterion for growth inhibition. Lower therefore signals inhibition by little substance. `CCC[C@H](NC(=O)[C@@H](N)CCSC)C(=O)N[C@@H](CNC(=O)/C=C/C(=O)OC)C(=O)O` registered a Cleavage rate in the experiment with Candida albicans [2] of 17.3 nM/min/mg. Moreover, the MIC was 130 µg/mL (≈ 291 µM) against Candida epidermidis [3], 7.5 µg/mL (≈ 16.8 µM) against Saccharomyces cerevisiae [4], 0.05 µg/mL (≈ 0.112 µM) in the experiment on Candida albicans [5] and 0.125 µg/mL (≈ 0.28 µM) in the experiment on Candida albicans [6].
In the case of `COC(=O)/C=C/C(=O)NC[C@H](N)C(=O)N[C@@H](CCSC)C(=O)N[C@@H](C)C(=O)O`, the Cleavage rate in the experiment on Candida albicans [2] was 4.9 nM/min/mg. For the same compound, the MIC was 50 µg/mL (≈ 119 µM) against Candida epidermidis [3], 15 µg/mL (≈ 35.8 µM) in the experiment with Saccharomyces cerevisiae [4], 0.1 µg/mL (≈ 0.239 µM) against Candida albicans [5] and 0.25 µg/mL (≈ 0.597 µM) in the experiment on Candida albicans [6].
Take `CCC[C@H](NC(=O)[C@H](CNC(=O)/C=C/C(=O)OC)NC(=O)[C@@H](N)CCC)C(=O)O`: the Cleavage rate in the experiment with Candida albicans [2] stood at 8.9 nM/min/mg. Moreover, the Transport rate with Candida albicans [1] was 2.9 nM/min/mg. In addition, the MIC in the experiment on Candida epidermidis [3] stood at 125 µg/mL (≈ 302 µM); against Saccharomyces cerevisiae [7] it was 50 µg/mL (≈ 121 µM); against Candida albicans [5], 0.01 µg/mL (≈ 0.0241 µM); in the experiment on Candida albicans [6] it was 0.05 µg/mL (≈ 0.121 µM).
In turn, `COC(=O)/C=C/C(=O)NC[C@H](NC(=O)[C@H](CCSC)NC(=O)[C@H](CCSC)NC(=O)[C@H](CCSC)NC(=O)[C@@H](N)CCSC)C(=O)O` (H-MMMM[Dap](Fumaryl(OMe))-OH) displayed a Cleavage rate in the experiment on Candida albicans [2] of 18.6 nM/min/mg. For the same compound, the minimal inhibitory concentration (MIC) against Saccharomyces cerevisiae [4] is 37.5 µg/mL (≈ 50.6 µM); in the experiment with Candida epidermidis [8], 75 µg/mL (≈ 101 µM); with Candida albicans [5], 0.25 µg/mL (≈ 0.337 µM); with Candida albicans [6], 0.5 µg/mL (≈ 0.675 µM).
With `COC(=O)/C=C/C(=O)NC[C@H](NC(=O)[C@H](CCSC)NC(=O)[C@H](CCSC)NC(=O)[C@@H](N)CNC(=O)/C=C/C(=O)OC)C(=O)O`, in the experiment with Candida albicans [2], the Cleavage rate was found to be 5.8 nM/min/mg. Moreover, the MIC was determined as 75 µg/mL (≈ 111 µM) against Candida epidermidis [3], 75 µg/mL (≈ 111 µM) against Saccharomyces cerevisiae [4], 0.25 µg/mL (≈ 0.369 µM) against Candida albicans [5] and 0.25 µg/mL (≈ 0.369 µM) against Candida albicans [6].
Turning to `COC(=O)/C=C/C(=O)NC[C@H](NC(=O)[C@@H](N)CCSC)C(=O)N[C@@H](CCSC)C(=O)O`, in the experiment with Candida albicans [2], the Cleavage rate worked out at 4.8 nM/min/mg. Also, the MIC stood at 110 µg/mL (≈ 230 µM) against Candida epidermidis [3], 50 µg/mL (≈ 104 µM) against Saccharomyces cerevisiae [4], 0.15 µg/mL (≈ 0.313 µM) with Candida albicans [5] and 0.3 µg/mL (≈ 0.627 µM) with Candida albicans [6].
With `CCC[C@H](NC(=O)[C@@H](N)CCCCN)C(=O)N[C@@H](CNC(=O)/C=C/C(=O)OC)C(=O)O`, in the experiment with Candida albicans [2], the Cleavage rate was 51 nM/min/mg. Besides, the minimal inhibitory concentration (MIC) against Candida epidermidis [3] was 125 µg/mL (≈ 282 µM); in the experiment on Candida albicans [5], 0.01 µg/mL (≈ 0.0225 µM); in the experiment on Candida albicans [6], 0.025 µg/mL (≈ 0.0564 µM).
As to `COC(=O)/C=C/C(=O)NC[C@H](NC(=O)[C@H](C)NC(=O)[C@@H](N)CCSC)C(=O)O`, in the experiment with Candida albicans [2], the Cleavage rate was found to be 15.2 nM/min/mg. For the same compound, the MIC was 125 µg/mL (≈ 299 µM) against Candida epidermidis [3], 7.5 µg/mL (≈ 17.9 µM) in the experiment on Saccharomyces cerevisiae [4], 0.25 µg/mL (≈ 0.597 µM) in the experiment with Candida albicans [5] and 0.75 µg/mL (≈ 1.79 µM) against Candida albicans [6].
In turn, `COC(=O)/C=C/C(=O)NC[C@H](NC(=O)[C@H](CCSC)NC(=O)[C@@H](N)CCSC)C(=O)O` registered a Cleavage rate with Candida albicans [2] of 4.9 nM/min/mg. The MIC in the experiment on Candida epidermidis [3] was determined as 125 µg/mL (≈ 261 µM); in the experiment on Saccharomyces cerevisiae [9] it was 37.5 µg/mL (≈ 78.4 µM); in the experiment with Candida albicans [5] it was 0.1 µg/mL (≈ 0.209 µM); in the experiment on Candida albicans [6], 0.25 µg/mL (≈ 0.522 µM).
`COC(=O)/C=C/C(=O)NC[C@H](NC(=O)[C@H](CNC(=O)/C=C/C(=O)OC)NC(=O)[C@@H](N)CCSC)C(=O)O` gave a Cleavage rate with Candida albicans [2] of 10 nM/min/mg. Moreover, the minimum inhibitory concentration (MIC) against Candida epidermidis [3] was 125 µg/mL (≈ 229 µM); in the experiment on Saccharomyces cerevisiae [4] it was 150 µg/mL (≈ 275 µM); in the experiment on Candida albicans [5], 0.25 µg/mL (≈ 0.458 µM); with Candida albicans [6], 0.75 µg/mL (≈ 1.37 µM).
In the same order, the values of `COC(=O)/C=C/C(=O)NC[C@H](NC(=O)[C@H](CCSC)NC(=O)[C@H](CCSC)NC(=O)[C@@H](N)CCSC)C(=O)O` (H-MMM[Dap](Fumaryl(OMe))-OH) are 23.7 nM/min/mg, 75 µg/mL (≈ 123 µM), 100 µg/mL (≈ 164 µM), 0.25 µg/mL (≈ 0.41 µM) and 0.75 µg/mL (≈ 1.23 µM).
In the experiment with Candida albicans [2], `COC(=O)/C=C/C(=O)NC[C@H](NC(=O)[C@H](C)N)C(=O)N[C@@H](C)C(=O)O` displayed a Cleavage rate of 5.4 nM/min/mg. In addition, the Transport rate in the experiment with Candida albicans [1] was 0.9 nM/min/mg. The MIC is 80 µg/mL (≈ 223 µM) in the experiment on Candida epidermidis [3], 37.5 µg/mL (≈ 105 µM) in the experiment on Saccharomyces cerevisiae [4], 0.25 µg/mL (≈ 0.698 µM) with Candida albicans [5] and 0.75 µg/mL (≈ 2.09 µM) in the experiment on Candida albicans [6].
In the experiment with Candida albicans [2], `COC(=O)/C=C/C(=O)NCC(N)C(=O)N[C@@H](CCSC)C(=O)N[C@@H](CNC(=O)/C=C/C(=O)OC)C(=O)O` (some centres undefined) returned a Cleavage rate of 3 nM/min/mg. In the experiment with Candida albicans [1], the Transport rate came out at 1.4 nM/min/mg. Further, the MIC against Candida epidermidis [3] turned out to be 75 µg/mL (≈ 137 µM); against Saccharomyces cerevisiae [4], 150 µg/mL (≈ 275 µM); against Candida albicans [5] it was 0.25 µg/mL (≈ 0.458 µM); in the experiment with Candida albicans [6], 0.75 µg/mL (≈ 1.37 µM).
Turning to `COC(=O)/C=C/C(=O)NC[C@H](NC(=O)[C@H](N)CCSC)C(=O)N[C@H](CCSC)C(=O)O`, the Transport rate in the experiment on Candida albicans [1] amounted to 2 nM/min/mg.
